Among the data in ChEMBL document CHEMBL4190396, “Discovery of Novel Small-Molecule Inhibitors of NF-κB Signaling with Antiinflammatory and Anticancer Properties” (J Med Chem, 2018) are inhibition values, retold here.

Structures are written as SMILES. Active and inactive are the calls of the source. The calls are words filed in the database; no cut-off is given here.

Assay type in all cases: cell-based
In assay [1] the target is T1, Toll-like receptor 7 (Homo sapiens) (UniProt Q9NYK1).
T1 sequence (whole entry): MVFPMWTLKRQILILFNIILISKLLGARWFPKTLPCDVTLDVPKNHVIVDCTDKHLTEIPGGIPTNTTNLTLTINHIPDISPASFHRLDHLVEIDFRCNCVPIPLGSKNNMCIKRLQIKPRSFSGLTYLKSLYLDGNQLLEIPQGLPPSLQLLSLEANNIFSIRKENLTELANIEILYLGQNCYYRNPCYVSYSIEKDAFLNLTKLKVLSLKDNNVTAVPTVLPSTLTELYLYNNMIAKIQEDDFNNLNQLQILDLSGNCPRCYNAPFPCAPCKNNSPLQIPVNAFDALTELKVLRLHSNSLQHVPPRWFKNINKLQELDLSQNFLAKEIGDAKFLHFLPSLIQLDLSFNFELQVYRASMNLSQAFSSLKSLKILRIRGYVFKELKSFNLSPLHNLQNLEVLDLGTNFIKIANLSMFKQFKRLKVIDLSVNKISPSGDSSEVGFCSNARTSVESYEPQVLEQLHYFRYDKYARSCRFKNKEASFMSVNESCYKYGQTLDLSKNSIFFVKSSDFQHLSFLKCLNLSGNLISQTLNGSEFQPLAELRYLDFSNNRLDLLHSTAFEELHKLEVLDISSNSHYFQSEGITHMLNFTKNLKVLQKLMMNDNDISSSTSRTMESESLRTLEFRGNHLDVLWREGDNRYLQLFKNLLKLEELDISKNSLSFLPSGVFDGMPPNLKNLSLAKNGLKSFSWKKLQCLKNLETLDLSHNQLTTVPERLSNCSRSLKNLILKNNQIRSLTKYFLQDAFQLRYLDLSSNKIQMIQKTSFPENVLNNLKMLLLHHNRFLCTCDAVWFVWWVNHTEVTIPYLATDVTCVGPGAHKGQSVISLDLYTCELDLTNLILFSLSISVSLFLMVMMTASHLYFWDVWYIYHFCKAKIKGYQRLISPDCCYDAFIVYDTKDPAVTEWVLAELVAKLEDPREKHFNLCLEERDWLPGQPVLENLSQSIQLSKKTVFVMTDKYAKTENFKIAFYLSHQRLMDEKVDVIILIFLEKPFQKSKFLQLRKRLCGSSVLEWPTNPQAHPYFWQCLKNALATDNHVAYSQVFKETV
Kind of assay: Inhibition of human TLR7 expressed in HEK293 cells assessed as decrease in R848-induced NF-kappaB activation-mediated SEAP production at 40 uM after 24 hrs by Quanti-blue-based assay relative to control. The gist of the method:
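Screening mode: HEK hTLR7 cells, 20,000/well in duplicate, stimulated with R848 1 µg/mL, library compounds at 40 µM; triptolide 40 nM positive control, 0.4% DMSO negative control; SEAP read by QUANTI-Blue.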

Assay [2] deals with T1, Toll-like receptor 7 (Homo sapiens). The experiment in a line: Inhibition of human TLR7 expressed in HEK293 cells assessed as decrease in R848-induced NF-kappaB activation-mediated SEAP production at 5 uM after 24 hrs by Quanti-blue-based assay relative to control.
For assay [3] the target is unchanged. Kind of assay: Inhibition of human TLR7 expressed in HEK293 cells assessed as decrease in R848-induced NF-kappaB activation-mediated SEAP production at 30 uM after 24 hrs by Quanti-blue-based assay relative to control.

In the case of `Nc1nccnc1C(=O)NNC(=O)c1ccc(C(F)(F)F)cc1`, the inhibition (as a rule, the drop in the measured response relative to a control, in per cent) in assay [1] was found to be 79%.

For the compound `O=C(NNC(=O)c1ccccn1)c1cccc(C(F)(F)F)c1`, the inhibition in assay [1] was 88%. Take `CCCC1Nc2nccnc2C(=O)N1NC(=O)c1cccc(C(F)(F)F)c1` (configuration not stated): in assay [1], the inhibition was 21%. As to `O=C(NNC(=O)c1csc(-c2cccc(C(F)(F)F)c2)n1)c1ccccn1`, the inhibition in assay [2] amounted to 96.7%.

For `O=C(NNC(=O)c1csc(-c2cccc(Cl)c2)n1)c1ccccn1`, the inhibition in assay [2] came out at 93.7%. On to `O=C(NNC(=O)c1ncccc1O)c1ccc(Br)cc1`, for which the inhibition in assay [1] is 96.2%. Take `Nc1nccnc1C(=O)NNC(=O)c1cccc(C(F)(F)F)c1`: in assay [1], the inhibition is 68%. In addition, the inhibition entry in assay [3] is “Active”.

On to `COc1ccc(C(=O)NNC(=O)c2nccnc2N)cc1`, for which the inhibition in assay [1] is 20.4%.

With `O=C(NNC(=O)c1csc(-c2cc(Cl)cc(Cl)c2)n1)c1ccccn1`, in assay [2], the inhibition came out at 99.1%. The same measure, in the same setting: for `O=C(NNC(=O)c1csc(-c2ccc(F)cc2)n1)c1ccccn1` the value was 65%.

In the case of `Cc1nc(C(=O)NNC(=O)c2cccc(C#N)c2)cs1`, the inhibition in assay [1] amounted to 6.4%. The same measure, in the same setting: with `O=C(NNC(=O)c1ncccc1O)c1ccc(Cl)cc1` the figure was 81%.

Turning to `Nc1ncc(Br)nc1C(=O)NNC(=O)c1cccc(C(F)(F)F)c1`, the inhibition in assay [1] was 18.2%.

With `Nc1nccnc1C(=O)NNC(=O)c1c(Cl)cccc1Cl`, the inhibition in assay [1] was 28%. Same read-out and setting: for `COC(=O)c1ccc(C(=O)NNC(=O)c2nccnc2N)cc1` the value was 18%.

Consider `Nc1nccnc1C(=O)NNC(=O)c1ccc(F)cc1F`, for which, in assay [1], the inhibition amounted to 26%. Still for that read-out and setting: with `O=C(NNC(=O)c1cnccn1)c1cccc(C(F)(F)F)c1` the figure was 29%. With `COc1ccc(-c2nc(C(=O)NNC(=O)c3ccccn3)cs2)cc1OC`, the inhibition in assay [2] was 66%. For `Cc1ncc(C(=O)NNC(=O)c2ccc(Cl)cc2)s1`, the inhibition in assay [1] was determined as 17%. On the same count and under the same terms, for `O=C(NNC(=O)c1nccs1)c1ccc(Cl)cc1` the value was 24%; for `Cc1nc(C(=O)NNC(=O)c2cccnc2)cs1`, 21%. Regarding `O=C(NNC(=O)c1csc(-c2cccc(Cl)c2Cl)n1)c1ccccn1`, the inhibition in assay [2] stood at 99.9%. As for `Nc1nccnc1C(=O)NNC(=O)c1ccc([N+](=O)[O-])cc1Cl`, the inhibition in assay [1] turned out to be 23%.

For the compound `COc1cccc(C(=O)NNC(=O)c2csc(C)n2)c1`, the inhibition in assay [1] turned out to be 24%. Still for that read-out and setting: for `Cc1nc(C(=O)NNC(=O)c2cc(Cl)cc(Cl)c2)cs1` the value was 24%.

For the compound `COc1ccc(-c2nc(C(=O)NNC(=O)c3ccccn3)cs2)cc1`, in assay [2], the inhibition is 80.3%.

As for `Nc1nccnc1C(=O)NNC(=O)c1ccccc1C(F)(F)F`, the inhibition in assay [1] was 23%.

Consider `Nc1nccnc1C(=O)NNC(=O)c1ccc(Br)cc1`, for which the inhibition in assay [1] stood at 36.2%. Regarding `Nc1nccnc1C(=O)NNC(=O)c1ccc(OC(F)(F)F)cc1`, the inhibition in assay [1] stood at 72%.

Turning to `COC(=O)c1cccc(C(=O)NNC(=O)c2csc(C)n2)c1`, the inhibition in assay [1] was determined as 9%. Regarding `Nc1nccnc1C(=O)NNC(=O)c1ccc(O)cc1`, the inhibition in assay [1] was 17.7%. As for `Cc1ccc2c(Cl)c(C(=O)NNC(=O)c3ccc(Cl)cc3)sc2c1`, the inhibition in assay [1] was 16.7%. Regarding `Cc1ccc(-c2nc(C(=O)NNC(=O)c3ccccn3)cs2)cc1`, the inhibition in assay [2] stood at 88.2%.

With `CCc1ccc(-c2nc(C(=O)NNC(=O)c3ccccn3)cs2)cc1`, the inhibition in assay [2] came to 91.9%. Take `Cc1nc(C(=O)NNC(=O)c2ccc(Cl)cc2)cs1`: the inhibition in assay [1] is 51%. Further, in assay [3], the inhibition entry was “Active”. With `Cc1nc(C(=O)NNC(=O)c2ccncc2)cs1`, the inhibition in assay [1] was 19.5%. Regarding `O=C(NNC(=O)c1csc(-c2ccc(Cl)cc2)n1)c1ccccn1`, the inhibition in assay [2] stood at 91%. `N#Cc1ccc(C(=O)NNC(=O)c2nccnc2N)cc1`: in assay [1], the inhibition worked out at 15%. Same read-out and setting: with `CCCCCCNC(=O)c1ccc(C(=O)NNC(=O)c2nccnc2N)cc1` the figure was 17%; with `O=C(NNC(=O)c1csc(-c2ccncc2)n1)c1ccccn1`, 33%; with `O=C(NNC(=O)c1cc2ccccc2[nH]1)c1ccc(Cl)cc1`, 13%. For the compound `O=C(NNC(=O)c1ccccn1)c1ccc(Br)cc1`, the inhibition in assay [1] came to 82.3%.

On to `Cc1nc(C(=O)NNC(=O)c2ccccc2Cl)cs1`, for which the inhibition in assay [1] turned out to be 6%. Take `O=C(NNC(=O)c1csc(-c2cccc(Br)c2)n1)c1ccccn1`: the inhibition in assay [2] was 97.6%. Take `O=C(NNC(=O)c1nccnc1Cl)c1cccc(C(F)(F)F)c1`: the inhibition in assay [1] is 19%.

For `O=C(NNC(=O)c1csc(-c2cccc(F)c2)n1)c1ccccn1`, the inhibition in assay [2] worked out at 79%. Turning to `CC(C)c1cc(C(=O)NNC(=O)c2ccc(Cl)cc2)[nH]n1`, the inhibition in assay [1] was 11%. For `CN(C)c1ccc(-c2nc(C(=O)NNC(=O)c3ccccn3)cs2)cc1`, the inhibition in assay [2] was determined as 93.1%. For `Nc1nccnc1C(=O)NNC(=O)c1ccc(Cl)cc1`, in assay [1], the inhibition turned out to be 42%. Still for that read-out and setting: with `CC(C)c1nc(C(=O)NNC(=O)c2ccccn2)cs1` the figure was 94.2%; with `O=C(NNC(=O)c1ncccc1O)c1cccc(C(F)(F)F)c1`, 96%. Still for that read-out and setting: for `O=C(NNC(=O)c1ccccn1)c1ccc(OC(F)(F)F)cc1` the value was 79.8%; for `Nc1ncccc1C(=O)NNC(=O)c1cccc(C(F)(F)F)c1`, 22%; for `Cc1nc(C(=O)NNC(=O)c2ccccn2)cs1`, 73%.

Turning to `O=C(NNC(=O)c1ncccc1O)c1ccc(OC(F)(F)F)cc1`, in assay [1], the inhibition turned out to be 96.5%. The same measure, in the same setting: with `O=C(NNC(=O)c1ccccn1)c1ccc(Cl)cc1` the figure was 76%; with `O=C(NNC(=O)c1ncccc1O)c1ccc(C(F)(F)F)cc1`, 97.4%. Same read-out and setting: for `Nc1ncc(Cl)nc1C(=O)NNC(=O)c1cccc(C(F)(F)F)c1` the value was 21%; for `Nc1cccnc1C(=O)NNC(=O)c1cccc(C(F)(F)F)c1`, 83.1%. Same read-out and setting: for `Cc1nc(C(=O)NNC(=O)c2cccc(Cl)c2)cs1` the value was 40%. Consider `O=C(NNC(=O)c1csc(-c2ccc(C(F)(F)F)cc2)n1)c1ccccn1`, for which the inhibition in assay [2] stood at 96.1%. Turning to `Cc1nc(C(=O)NNC(=O)c2cccc(Br)c2)cs1`, the inhibition in assay [1] came out at 30.6%.

Take `O=C(NNC(=O)c1ccccn1)c1ccc(C(F)(F)F)cc1`: the inhibition in assay [1] was 85.4%.

For `Cc1nc(C(=O)NNC(=O)c2cccc(O)c2)cs1`, the inhibition in assay [1] was 18%.

Take `O=C(NNC(=O)c1csc(-c2ccccc2)n1)c1ccccn1`: in assay [1], the inhibition stood at 98.8%. Turning to `Cc1nc(C(=O)NNC(=O)c2cccc(OC(F)(F)F)c2)cs1`, in assay [1], the inhibition turned out to be 26%. In the case of `Nc1nccnc1C(=O)NNC(=O)c1cccnc1`, in assay [1], the inhibition turned out to be 12%. Consider `Cc1nc(C(=O)NNC(=O)c2cccc(F)c2)cs1`, for which the inhibition in assay [1] stood at 21.1%. Still for that read-out and setting: for `O=C(NNC(=O)c1csc(-c2cccnc2)n1)c1ccccn1` the value was 86%; for `Cc1nc(C(=O)NNC(=O)c2cccc(C(F)(F)F)c2)cs1`, 31%.
